Values belong to the molecule of their own block, whether it stands above or below them. Active and inactive are the calls of the source. The calls are words filed in the database; no cut-off is given here.
Assays:
[1] = biological target: T1, Adenosine receptor A3 (Rattus norvegicus) (UniProt P28647); assay: Binding affinity to rat adenosine A3 receptor
T1 sequence (whole entry): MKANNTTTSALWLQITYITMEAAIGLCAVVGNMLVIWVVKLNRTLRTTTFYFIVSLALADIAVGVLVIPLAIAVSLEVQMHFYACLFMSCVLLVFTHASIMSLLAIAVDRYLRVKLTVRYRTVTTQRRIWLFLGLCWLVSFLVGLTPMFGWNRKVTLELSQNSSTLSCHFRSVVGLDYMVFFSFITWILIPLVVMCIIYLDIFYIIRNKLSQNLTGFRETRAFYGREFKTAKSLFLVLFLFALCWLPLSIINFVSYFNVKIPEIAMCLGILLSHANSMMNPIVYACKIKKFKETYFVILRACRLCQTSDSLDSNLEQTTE

[2] = biological target: T2, Adenosine receptor A3 (Homo sapiens, UniProt P0DMS8); assay: Binding affinity to human adenosine A3 receptor
T2 sequence (P0DMS8 whole entry): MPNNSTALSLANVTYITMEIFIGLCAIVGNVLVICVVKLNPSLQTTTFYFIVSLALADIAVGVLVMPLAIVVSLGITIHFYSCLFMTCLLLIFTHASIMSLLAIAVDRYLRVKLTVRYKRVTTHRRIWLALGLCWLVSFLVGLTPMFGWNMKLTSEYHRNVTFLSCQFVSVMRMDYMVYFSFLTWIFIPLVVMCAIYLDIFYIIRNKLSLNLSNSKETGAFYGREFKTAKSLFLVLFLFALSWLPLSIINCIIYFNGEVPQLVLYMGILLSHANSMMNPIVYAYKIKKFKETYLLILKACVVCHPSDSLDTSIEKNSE

[3] = biological target: Transient receptor potential cation channel subfamily V member 1 (Rattus norvegicus) (UniProt O35433); assay: Agonist activity at TRPV1 receptor in E15 rat primary dorsal root ganglion cells assessed as effect on 45Ca2+ influx by microplate liquid scintillation counter; format: functional, tissue-based
Sequence of Transient receptor potential cation channel subfamily V member 1 (Rattus norvegicus) (O35433 whole entry, the tested form may be a part): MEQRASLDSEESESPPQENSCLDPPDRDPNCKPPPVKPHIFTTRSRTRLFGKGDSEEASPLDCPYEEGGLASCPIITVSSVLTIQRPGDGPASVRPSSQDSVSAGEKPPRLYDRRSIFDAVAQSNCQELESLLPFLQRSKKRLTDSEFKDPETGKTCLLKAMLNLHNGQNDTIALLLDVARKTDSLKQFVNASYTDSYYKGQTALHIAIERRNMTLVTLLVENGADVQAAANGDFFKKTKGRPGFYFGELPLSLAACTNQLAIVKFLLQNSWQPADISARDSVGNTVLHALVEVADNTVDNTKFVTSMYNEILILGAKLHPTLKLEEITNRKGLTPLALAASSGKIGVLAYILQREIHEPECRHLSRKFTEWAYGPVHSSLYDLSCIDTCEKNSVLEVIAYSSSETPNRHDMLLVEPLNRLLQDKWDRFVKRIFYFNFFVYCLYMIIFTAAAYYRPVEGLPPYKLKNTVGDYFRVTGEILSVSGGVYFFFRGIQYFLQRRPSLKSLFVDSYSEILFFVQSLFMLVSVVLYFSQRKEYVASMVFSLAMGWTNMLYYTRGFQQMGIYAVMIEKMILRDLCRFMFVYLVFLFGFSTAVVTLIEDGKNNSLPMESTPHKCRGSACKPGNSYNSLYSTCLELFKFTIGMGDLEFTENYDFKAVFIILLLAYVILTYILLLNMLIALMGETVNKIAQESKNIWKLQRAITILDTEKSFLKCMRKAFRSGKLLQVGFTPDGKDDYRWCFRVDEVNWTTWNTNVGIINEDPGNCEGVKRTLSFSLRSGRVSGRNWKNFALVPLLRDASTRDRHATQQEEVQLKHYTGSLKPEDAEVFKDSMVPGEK
How it was run: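 DRGs from E15 rat embryos, enzymatically dissociated, grown 5–6 days at 35°C. Test compound given without capsaicin. 45Ca2+ uptake run 10 min at 20°C in Tris-buffered (pH 7.5) HBSS with 1 mM ascorbate, 10 µM CaCl2 and 0.8 mM MgCl2, with 0.5 µCi/well tracer. Cells were washed, lysed in RIPA and counted by scintillation.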

[4] = biological target: T3, Transient receptor potential cation channel subfamily V member 1 (Homo sapiens, UniProt Q8NER1); assay: Agonist activity at epsilon-epitope tagged TRPV1 receptor expressed in mouse NIH3T3 cells assessed as effect on 45Ca2+ influx by microplate liquid scintillation counter; format: functional, cell-based
T3 sequence (Q8NER1 whole entry): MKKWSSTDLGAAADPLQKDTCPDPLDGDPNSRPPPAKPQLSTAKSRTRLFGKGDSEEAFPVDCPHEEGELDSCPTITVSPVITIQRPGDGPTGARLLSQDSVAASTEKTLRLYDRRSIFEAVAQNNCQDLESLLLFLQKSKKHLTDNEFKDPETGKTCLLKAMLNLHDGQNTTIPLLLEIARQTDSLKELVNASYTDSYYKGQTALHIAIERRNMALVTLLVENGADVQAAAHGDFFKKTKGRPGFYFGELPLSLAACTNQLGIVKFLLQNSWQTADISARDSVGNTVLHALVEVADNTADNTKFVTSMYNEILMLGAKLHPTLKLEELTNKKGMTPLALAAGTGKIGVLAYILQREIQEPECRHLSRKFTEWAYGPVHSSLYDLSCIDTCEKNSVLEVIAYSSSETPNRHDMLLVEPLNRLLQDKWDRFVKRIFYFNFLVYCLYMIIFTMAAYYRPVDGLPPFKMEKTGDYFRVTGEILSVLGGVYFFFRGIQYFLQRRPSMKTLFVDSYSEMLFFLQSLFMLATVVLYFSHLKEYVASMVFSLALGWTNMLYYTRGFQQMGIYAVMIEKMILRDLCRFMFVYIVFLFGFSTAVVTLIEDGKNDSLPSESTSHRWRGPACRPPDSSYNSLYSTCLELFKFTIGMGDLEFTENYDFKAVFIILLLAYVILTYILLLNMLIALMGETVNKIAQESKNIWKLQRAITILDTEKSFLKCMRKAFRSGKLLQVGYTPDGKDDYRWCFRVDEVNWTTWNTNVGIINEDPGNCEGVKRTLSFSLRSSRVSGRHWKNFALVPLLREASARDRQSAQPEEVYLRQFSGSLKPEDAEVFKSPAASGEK
How it was run: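 NIH3T3 cells stably expressing ε-tagged TRPV1 were seeded the day before and grown at 35°C. Test compound given without capsaicin, top concentration 100 µM, 2% DMSO. 45Ca2+ uptake run 10 min at 20°C in Tris-HBSS (pH 7.5) with ascorbate, 10 µM Ca2+ and 0.8 mM Mg2+. Cells were washed, lysed in RIPA and counted by scintillation.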

[5] = biological target: T3, Transient receptor potential cation channel subfamily V member 1; assay: Agonist-enhancing activity in epsilon-epitope tagged TRPV1 receptor expressed in mouse NIH3T3 cells assessed as capsaicin-induced 45Ca2+ influx at 100 uM by microplate liquid scintillation counter relative to capsaicin alone; format: functional, cell-based
How it was run: (§1)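 Stable ε-tagged TRPV1 NIH3T3 cells. Uptake with capsaicin 2 µM, 10 min at 20°C, 0.5 µCi/well 45Ca2+ in Tris-HBSS pH 7.5. Compound up to 100 µM, 2% DMSO, from 5 mM stocks, duplicate wells per concentration. Data normalized to capsaicin-only wells (100%). Variable-slope fit gave EC50 and ΔEmax; compounds too weak to fit were given ΔEmax at the top concentration.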

[6] = biological target: T3, Transient receptor potential cation channel subfamily V member 1; assay: Agonist-enhancing activity in epsilon-epitope tagged TRPV1 receptor expressed in mouse NIH3T3 cells assessed as capsaicin-induced 45Ca2+ influx by microplate liquid scintillation counter; format: functional, cell-based; how it was run: as §1
[7] = biological target: Transient receptor potential cation channel subfamily V member 1 (Rattus norvegicus) (UniProt O35433); assay: Agonist-enhancing activity at TRPV1 receptor in E15 rat primary dorsal root ganglion cells assessed as increase in intracellular calcium levels at 10 uM by Fura-4F AM based fluorimetric method relative to capsaicin alone; format: functional, tissue-based
How it was run: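 E15 rat DRG neurons on poly-ornithine/laminin coverslips, cultured 4–6 days. Loaded with 2.5 µM Fura-4F AM for 20 min at room temperature and perfused at 0.5 mL/min in pH 7.4 HEPES saline with ascorbate. Exposed 30 s to 200 nM capsaicin ± 10 µM compound, DMSO 0.04% in controls. 340/380 ratio read at 0.5 Hz and normalized to the 2-min baseline. Peak taken as the mean of 10 points, 3 coverslips per condition.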

[8] = biological target: Transient receptor potential cation channel subfamily V member 1 (Rattus norvegicus) (UniProt O35433); assay: Agonist-enhancing activity at TRPV1 receptor in E15 rat primary dorsal root ganglion cells assessed as capsaicin-induced 45Ca2+ influx by microplate liquid scintillation counter relative to capsaicin alone; format: functional, tissue-based
How it was run: (§2)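 E15 rat DRG cultures grown 5–6 days at 35°C. Uptake with capsaicin ~0.5 µM, 10 min at 20°C, 0.5 µCi/well 45Ca2+ in Tris-HBSS pH 7.5. Compound up to 50 µM, 0.2% DMSO, from 25 mM stocks. Counts normalized to in-plate capsaicin-only wells (100%, 4 wells). Variable-slope sigmoid fit gave EC50, Hill slope and ΔEmax.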

[9] = biological target: Transient receptor potential cation channel subfamily V member 1 (Rattus norvegicus) (UniProt O35433); assay: Agonist-enhancing activity at TRPV1 receptor in E15 rat primary dorsal root ganglion cells assessed as capsaicin-induced 45Ca2+ influx by microplate liquid scintillation counter; format: functional, tissue-based; how it was run: as §2

SMILES: CCOC(=O)C1=C(c2ccccc2)N=C(C)/C(=C(/O)OCC)C1C(OC)OC (stereo unspecified)
Activity [1]: inactive | Ki [2]: 15.3 µM | Activity [3]: inactive | Activity [4]: inactive | Emax [5]: 114%

SMILES: CCOC(=O)C1=C(c2ccccc2)N=C(C)/C(=C(/O)SCC)C1CC (stereo unspecified)
Activity [1]: inactive | EC50 [6]: 28.1 µM | Activity [3]: inactive | Activity [4]: inactive | Emax [5]: 435%

SMILES: CCOC(=O)C1=C(c2ccccc2)N=C(C)/C(=C(/O)SCCOC)C1CC (stereo unspecified)
Activity [1]: inactive | Ki [2]: 4.58 µM | Activity [7]: 13% | EC50 [6]: 21.3 µM | Activity [3]: inactive | Activity [4]: inactive | Emax [5]: 626%

SMILES: CCCC1=NC(c2ccccc2)=C(C(=O)OCC)C(CC)/C1=C(\O)SCC (stereo unspecified)
Activity [1]: inactive | Ki [2]: 2.09 µM | Activity [3]: inactive | Activity [4]: inactive | Emax [5]: 148%

SMILES: COC(=O)C1=C(C)NC(C)=C(C(=O)OCCN(C)Cc2ccccc2)C1c1cccc([N+](=O)[O-])c1 (stereo unspecified)
Activity [9]: inactive | Activity [6]: inactive

SMILES: CCOC(=O)C1=C(c2ccc(F)cc2)NC(C)=C(C(=O)SCCc2ccccc2)C1CC (racemic)
EC50 [6]: 51.6 µM | Activity [3]: inactive | Activity [4]: inactive | Emax [8]: 148% | Emax [5]: 232%

SMILES: CCOC(=O)C1=C(C)NC(c2cccc(F)c2)=C(C(=O)OCC)C1CC (racemic)
EC50 [6]: 26.7 µM | Activity [3]: inactive | Activity [4]: inactive | Emax [8]: 206% | Emax [5]: 403%

SMILES: CCOC(=O)C1=C(c2ccc(F)cc2)NC(C)=C(C(=O)SCC)C1CC (racemic)
EC50 [6]: 28.4 µM | Activity [3]: inactive | Activity [4]: inactive | Emax [5]: 409%

SMILES: CCOC(=O)C1=C(C2CCCCC2)NC(C)=C(C(=O)SCC)C1CC (racemic)
Activity [3]: inactive | Activity [4]: inactive | Emax [5]: 87%

SMILES: CCOC(=O)C1=C(c2ccc(C#N)cc2)NC(C)=C(C(=O)SCC)C1CC (racemic)
Activity [3]: inactive | Activity [4]: inactive | Emax [5]: 129%

SMILES: CCOC(=O)C1=C(c2ccc([N+](=O)[O-])cc2)NC(C)=C(C(=O)SCc2ccccc2)C1CC (racemic)
Activity [3]: inactive | Activity [4]: inactive | Emax [5]: 98%

SMILES: CCOC(=O)C1=C(c2ccc3ccccc3c2)NC(C)=C(C(=O)SCC)C1CC (racemic)
Activity [3]: inactive | Activity [4]: inactive | Emax [5]: 116%

SMILES: CCOC(=O)C1=C(c2cccc(Cl)c2)NC(C)=C(C(=O)SCCc2ccccc2)C1CC (racemic)
Activity [3]: inactive | Activity [4]: inactive | Emax [5]: 194%

SMILES: CCOC(=O)C1=C(c2ccccc2F)NC(C)=C(C(=O)SCc2ccccc2)C1CC (racemic)
Activity [3]: inactive | Activity [4]: inactive | Emax [5]: 123%

Other lines, results leading:

Activity [1]: inactive | EC50 [6]: 22.4 µM | Activity [3]: inactive | Activity [4]: inactive | Emax [8]: 318% | Emax [5]: 364%
SMILES: CCCC1C(C(=O)OCC)=C(c2ccccc2)N=C(C)/C1=C(/O)SCC (stereo unspecified)

Activity [1]: inactive | Activity [3]: inactive | Activity [4]: inactive | Emax [5]: 383%
SMILES: CCOC(=O)C1=C(c2ccccc2)N=C(C)/C(=C(/O)OCC)C1CC (stereo unspecified)

Activity [1]: inactive | Activity [3]: inactive | Activity [4]: inactive | Emax [5]: 257%
SMILES: CCOC(=O)C1=C(c2ccccc2)N=C(CC)/C(=C(/O)SCC)C1CC (stereo unspecified)

Activity [9]: inactive | Activity [6]: inactive
SMILES: CO/C(O)=C1\C(C)=NC(C)=C([N+](=O)[O-])[C@H]1c1ccccc1C(F)(F)F

EC50 [6]: 27.6 µM | Activity [3]: inactive | Activity [4]: inactive | Emax [8]: 231% | Emax [5]: 360%
SMILES: CCCC1C(C(=O)SCCc2ccccc2)=C(C)NC(c2ccccc2)=C1C(=O)OCC (racemic)

EC50 [6]: 21.8 µM | Activity [3]: inactive | Activity [4]: inactive | Emax [8]: 198% | Emax [5]: 446%
SMILES: CCOC(=O)C1=C(c2cccc(F)c2)NC(C)=C(C(=O)SCC)C1CC (racemic)

EC50 [6]: 17.1 µM | Activity [3]: inactive | Activity [4]: inactive | Emax [8]: 259% | Emax [5]: 347%
SMILES: CCOC(=O)C1=C(C)NC(c2cccc(Cl)c2)=C(C(=O)OCC)C1CC (racemic)

EC50 [6]: 29.2 µM | Activity [3]: inactive | Activity [4]: inactive | Emax [8]: 175% | Emax [5]: 372%
SMILES: CCOC(=O)C1=C(C)NC(c2ccc(F)cc2)=C(C(=O)OCC)C1CC (racemic)

Activity [3]: inactive | Activity [4]: inactive | Emax [5]: 177%
SMILES: CCCC1C(C(=O)SCC)=C(C)NC(c2cccc(Cl)c2)=C1C(=O)OCC (racemic)

Activity [3]: inactive | Activity [4]: inactive | Emax [5]: 175%
SMILES: CCOC(=O)C1=C(c2ccc(F)cc2)NC(C)=C(C(=O)SCC)C1C1CC1 (racemic)

Activity [3]: inactive | Activity [4]: inactive | Emax [8]: 117% | Emax [5]: 101%
SMILES: CCOC(=O)C1=C(c2ccc([N+](=O)[O-])cc2)NC(C)=C(C(=O)SCCc2ccccc2)C1CC (racemic)

Activity [3]: inactive | Activity [4]: inactive | Emax [5]: 124%
SMILES: CCOC(=O)C1=C(c2ccccc2F)NC(C)=C(C(=O)SC(C)C)C1CC (racemic)

Activity [3]: inactive | Activity [4]: inactive | Emax [5]: 198%
SMILES: CCOC(=O)C1=C(c2ccccc2F)NC(C)=C(C(=O)SCC)C1CC (racemic)

Activity [3]: inactive | Activity [4]: inactive | Emax [5]: 117%
SMILES: CCOC(=O)C1=C(c2ccccc2F)NC(C)=C(C(=O)SCCc2ccccc2)C1CC (racemic)
